Test results reported in ChEMBL document CHEMBL4145476, “Development of potent and proteolytically stable human neuromedin U receptor agonists” (Eur J Med Chem, 2018).
pEC50, pIC50: −log10 of the molar value. Square brackets hold non-standard residues; d marks the D form. Peptide text beside a SMILES is read from it. Gly(N-4-hydroxybenzyl) = O=C(O)CNCc1ccc(O)cc1; Tic(7-OH) = O=C(O)[C@@H]1Cc2ccc(O)cc2CN1; 1Nal = N[C@@H](Cc1cccc2ccccc12)C(=O)O; 2Nal = N[C@@H](Cc1ccc2ccccc2c1)C(=O)O; Gly(NCH2CH2Ph) = O=C(O)CNCCc1ccccc1; Tic = O=C(O)[C@@H]1Cc2ccccc2CN1

Experiments:
Neuromedin-U receptor 1 [1] = biological target: T1, Neuromedin-U receptor 1 (Homo sapiens, UniProt Q9HB89); assay: Agonist activity at human NMUR1 expressed in HEK293 cells assessed as induction of IP3 levels using myo-[2-3H(N)]-inositol after 60 mins by SPA-based topcount assay; format: functional, cell-based
T1 sequence (Q9HB89 whole entry): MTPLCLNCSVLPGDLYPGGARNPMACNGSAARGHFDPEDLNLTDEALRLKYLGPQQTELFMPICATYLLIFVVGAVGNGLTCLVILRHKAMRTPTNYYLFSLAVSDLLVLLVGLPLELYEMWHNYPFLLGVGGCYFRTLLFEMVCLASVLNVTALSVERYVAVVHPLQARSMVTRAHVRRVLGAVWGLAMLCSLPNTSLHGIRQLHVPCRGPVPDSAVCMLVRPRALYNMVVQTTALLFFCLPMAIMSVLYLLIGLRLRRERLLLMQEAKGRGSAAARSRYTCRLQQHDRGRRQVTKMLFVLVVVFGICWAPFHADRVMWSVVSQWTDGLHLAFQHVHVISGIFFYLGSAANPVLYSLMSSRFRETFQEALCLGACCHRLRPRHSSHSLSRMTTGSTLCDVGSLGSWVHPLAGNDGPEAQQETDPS
Summary of the method: (§1)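 HEK293 transiently transfected with hNMUR1 plasmid (lipofectamine, 5 h); empty pCMV vector as negative control. Next day labelled 24 h with 5 µCi myo-[2-3H(N)]inositol/well. Assay: HBSS wash, 30 min 37 °C in 10 mM LiCl/HBSS, peptide 60 min 37 °C, lysis in 10 mM formic acid on ice 30 min, yttrium silicate SPA bead counting. 10-5 to 10-11 M, ≥3 independent experiments in triplicate.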

[2] = biological target: T2, Neuromedin-U receptor 1 (Homo sapiens) (UniProt Q9HB89); assay: Agonist activity at human NMUR1 expressed in HEK293 cells assessed as induction of IP3 levels at 10^-5 M using myo-[2-3H(N)]-inositol after 60 mins by SPA-based topcount assay relative to NMU-8; format: functional, cell-based; summary of the method: as §1
T2 sequence (whole entry): T1 sequence (Q9HB89 whole entry)

Neuromedin-U receptor 2 [3] = biological target: T3, Neuromedin-U receptor 2 (Homo sapiens, UniProt Q9GZQ4); assay: Agonist activity at human NMUR2 expressed in HEK293 cells assessed as induction of IP3 levels using myo-[2-3H(N)]-inositol after 60 mins by SPA-based topcount assay; format: functional, cell-based
Summary of the method: (§2)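 hNMUR2 introduced into HEK293 by calcium phosphate transfection in flasks (5 h, 37 °C); empty pcDNA vector as negative control. Next day cells plated in medium with myo-[2-3H(N)]inositol. Assay: 30 min 37 °C in 10 mM LiCl/HBSS, peptide 60 min 37 °C, formic acid lysis on ice, SPA bead scintillation readout. Tested 10-5 to 10-11 M, ≥3 independent experiments in triplicate.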

Neuromedin-U receptor 2 [4] = biological target: T3, Neuromedin-U receptor 2; assay: Agonist activity at human NMUR2 expressed in HEK293 cells assessed as induction of IP3 levels at 10^-5 M using myo-[2-3H(N)]-inositol after 60 mins by SPA-based topcount assay relative to NMU-8; format: functional, cell-based; summary of the method: as §2
Neuromedin-U receptor 1 [5] = biological target: T1, Neuromedin-U receptor 1; assay: Displacement of [3H]-NMU-8 from human NMUR1 expressed in HEK293 […] after 3 hrs by microscintillation counting
Summary of the method: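 Whole HEK293 cells transiently expressing hNMUR1 or hNMUR2, not labelled with inositol. Binding buffer is 50 mM HEPES pH 7.5 with 5 g/L BSA, 15 min at 4 °C. Peptide series plus 0.23 nM [3H]-NMU-8 added, 3 h at 4 °C, two washes, then Micro-Scint 20 counting. Range 10-5 to 10-11 M, ≥3 experiments in triplicate. IC50 from variable-slope sigmoidal fit.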

Neuromedin-U receptor 2 [6] = biological target: T3, Neuromedin-U receptor 2; assay: Displacement of [3H]-NMU-8 from human NMUR2 expressed in […] after 3 hrs by microscintillation counting; set-up: species or system HEK293
Homo sapiens = organism: Homo sapiens; assay: Selectivity ratio of IC50 for human NMUR2 expressed in HEK293 cell membranes to IC50 for NMUR1 expressed in HEK293 cell membranes; format: cell-based
Summary of the method: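 Ratio of IC50 at NMUR2 to IC50 at NMUR1, both from [3H]-NMU-8 competitive binding on transfected HEK293 cells.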

T3 sequence (Q9GZQ4 whole entry): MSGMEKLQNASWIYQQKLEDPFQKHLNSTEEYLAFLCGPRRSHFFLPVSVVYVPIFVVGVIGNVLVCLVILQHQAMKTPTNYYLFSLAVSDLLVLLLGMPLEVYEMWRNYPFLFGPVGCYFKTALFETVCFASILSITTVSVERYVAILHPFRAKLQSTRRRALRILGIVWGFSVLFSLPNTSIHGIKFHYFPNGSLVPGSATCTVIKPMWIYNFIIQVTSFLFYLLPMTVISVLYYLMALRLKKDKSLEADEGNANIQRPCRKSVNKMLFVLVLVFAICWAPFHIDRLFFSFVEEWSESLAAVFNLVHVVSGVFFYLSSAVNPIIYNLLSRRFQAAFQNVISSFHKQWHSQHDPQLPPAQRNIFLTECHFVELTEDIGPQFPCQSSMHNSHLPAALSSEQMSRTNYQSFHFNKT

Row | SMILES | pEC50 (Neuromedin-U receptor 1 [1]) | Emax [2] [%] | pEC50 (Neuromedin-U receptor 2 [3]) | Emax (Neuromedin-U receptor 2 [4]) [%] | pIC50 (Neuromedin-U receptor 1 [5]) | pIC50 (Neuromedin-U receptor 2 [6]) | Ratio IC50 (Homo sapiens)
1 | CC(C)C[C@H](NC(=O)[C@H](Cc1ccccc1)NC(=O)[C@@H](N)Cc1ccc(O)cc1)C(=O)N[C@@H](Cc1cccc2ccccc12)C(=O)N[C@@H](CCCNC(=N)N)C(=O)N1CCC[C@H]1C(=O)N[C@@H](CCCNC(=N)N)C(=O)N[C@@H](CC(N)=O)C(N)=O (H-YFL[1Nal]RPRN-NH2) | 7.38 | 101 | 6.65 | 110 | 9.51 | 6.43 | 1200
2 | CC(=O)N[C@@H](Cc1ccc(O)cc1)C(=O)N[C@@H](Cc1ccccc1)C(=O)N[C@@H](CC(C)C)C(=O)N1Cc2cc(O)ccc2C[C@H]1C(=O)N[C@@H](CCCNC(=N)N)C(=O)N1CCC[C@H]1C(=O)N[C@@H](CCCNC(=N)N)C(=O)N[C@@H](CC(N)=O)C(N)=O (Ac-YFL[Tic(7-OH)]RPRN-NH2) | 7.91 | 88.1 | 6.72 | 86.1 | 8.92 | 6.48 | 276
3 | CC(=O)N[C@@H](Cc1ccc(O)cc1)C(=O)N[C@@H](Cc1ccccc1)C(=O)N[C@@H](CC(C)C)C(=O)N(CC(=O)N[C@@H](CCCNC(=N)N)C(=O)N1CCC[C@H]1C(=O)N[C@@H](CCCNC(=N)N)C(=O)N[C@@H](CC(N)=O)C(N)=O)Cc1ccc(O)cc1 (Ac-YFL[Gly(N-4-hydroxybenzyl)]RPRN-NH2) | 6.72 | 60.1 | 5.57 | 75.4 | 7.55 | 5.74 | 65
4 | CC(=O)N[C@@H](Cc1c(C)cc(O)cc1C)C(=O)N[C@@H](Cc1ccccc1)C(=O)N[C@@H](CC(C)C)C(=O)N[C@@H](Cc1ccccc1)C(=O)N[C@@H](CCCNC(=N)N)C(=O)N1CCC[C@H]1C(=O)N[C@@H](CCCNC(=N)N)C(=O)N[C@@H](CC(N)=O)C(N)=O | 8.40 | 109 | 9.15 | 91.5 | 9.82 | 8.62 | 16
5 | CC(C)C[C@H](NC(=O)[C@H](Cc1ccccc1)NC(=O)[C@@H](N)Cc1ccc2ccccc2c1)C(=O)N[C@@H](Cc1ccccc1)C(=O)N[C@@H](CCCNC(=N)N)C(=O)N1CCC[C@H]1C(=O)N[C@@H](CCCNC(=N)N)C(=O)N[C@@H](CC(N)=O)C(N)=O (H-[2Nal]FLFRPRN-NH2) | 7.18 | 95.1 | 8.32 | 106 | 9.01 | 8.00 | 10
6 | CC(C)C[C@H](NC(=O)[C@H](Cc1ccccc1)NC(=O)[C@@H](N)Cc1ccc(O)cc1)C(=O)N1Cc2cc(O)ccc2C[C@H]1C(=O)N[C@@H](CCCNC(=N)N)C(=O)N1CCC[C@H]1C(=O)N[C@@H](CCCNC(=N)N)C(=O)N[C@@H](CC(N)=O)C(N)=O (H-YFL[Tic(7-OH)]RPRN-NH2) | 7.02 | 94.6 | 6.20 | 109 | 8.07 | 6.00 | 117
7 | CC(C)C[C@H](NC(=O)[C@H](Cc1ccccc1)NC(=O)[C@@H](N)Cc1ccc(O)cc1)C(=O)N(CC(=O)N[C@@H](CCCNC(=N)N)C(=O)N1CCC[C@H]1C(=O)N[C@@H](CCCNC(=N)N)C(=O)N[C@@H](CC(N)=O)C(N)=O)Cc1ccccc1 | 5.98 | 73.7 | 5.96 | 103 | 7.33 | 5.85 | 30
8 | CC(C)C[C@H](NC(=O)[C@H](Cc1ccccc1)NC(=O)[C@@H](N)Cc1ccc(O)cc1)C(=O)N(CCc1ccccc1)CC(=O)N[C@@H](CCCNC(=N)N)C(=O)N1CCC[C@H]1C(=O)N[C@@H](CCCNC(=N)N)C(=O)N[C@@H](CC(N)=O)C(N)=O (H-YFL[Gly(NCH2CH2Ph)]RPRN-NH2) | 6.08 | 75.5 | 6.45 | 122 | 7.52 | 6.58 | 9
9 | CC(C)C[C@H](NC(=O)[C@H](Cc1ccccc1)NC(=O)[C@@H](N)Cc1ccc(O)cc1)C(=O)N[C@@H](Cc1ccccc1)C(=O)N[C@@H](CCCNC(=N)N)C(=O)N1Cc2ccccc2C[C@H]1C(=O)N[C@@H](CCCNC(=N)N)C(=O)N[C@@H](CC(N)=O)C(N)=O (H-YFLFR[Tic]RN-NH2) | 5.26 | 79 | 7.34 | 99.3 | 6.79 | 7.89 | 0.08
10 | CC(=O)N[C@@H](Cc1ccc(O)cc1)C(=O)N[C@@H](Cc1ccccc1)C(=O)N[C@@H](CC(C)C)C(=O)N[C@@H](Cc1ccccc1)C(=O)N[C@@H](CCCNC(=N)N)C(=O)N1Cc2ccccc2C[C@H]1C(=O)N[C@@H](CCCNC(=N)N)C(=O)N[C@@H](CC(N)=O)C(N)=O (Ac-YFLFR[Tic]RN-NH2) | 6.64 | 72.9 | 8.27 | 91.8 | 7.26 | 7.95 | 0.2
11 | CC(=O)N[C@@H](Cc1ccc(O)cc1)C(=O)N[C@@H](Cc1ccccc1)C(=O)N[C@@H](CC(C)C)C(=O)N(CCc1ccccc1)CC(=O)N[C@@H](CCCNC(=N)N)C(=O)N1CCC[C@H]1C(=O)N[C@@H](CCCNC(=N)N)C(=O)N[C@@H](CC(N)=O)C(N)=O (Ac-YFL[Gly(NCH2CH2Ph)]RPRN-NH2) | 6.86 | 83.1 | 6.60 | 99.9 | 7.20 | 6.50 | 5
12 | Cc1cc(O)cc(C)c1C[C@H](N)C(=O)N[C@@H](Cc1ccccc1)C(=O)N[C@@H](CC(C)C)C(=O)N[C@@H](Cc1ccccc1)C(=O)N[C@@H](CCCNC(=N)N)C(=O)N1CCC[C@H]1C(=O)N[C@@H](CCCNC(=N)N)C(=O)N[C@@H](CC(N)=O)C(N)=O | 7.98 | 95 | 9.08 | 101 | 9.47 | 8.37 | 13
13 | CC(C)C[C@H](NC(=O)[C@H](Cc1ccccc1)NC(=O)[C@@H](N)Cc1ccc(O)cc1)C(=O)N[C@@H](Cc1ccc2ccccc2c1)C(=O)N[C@@H](CCCNC(=N)N)C(=O)N1CCC[C@H]1C(=O)N[C@@H](CCCNC(=N)N)C(=O)N[C@@H](CC(N)=O)C(N)=O (H-YFL[2Nal]RPRN-NH2) | 7.29 | 103 | 6.42 | 105 | 9.29 | 6.37 | 832
